Data as given in ChEMBL document CHEMBL2163325, “Discovery of phosphoinositide 3-kinases (PI3K) p110β isoform inhibitor 4-[2-hydroxyethyl(1-naphthylmethyl)amino]-6-[(2S)-2-methylmorpholin-4-yl]-1H-pyrimidin-2-one, an effective antithrombotic agent without associated bleeding and insulin resistance” (Bioorg Med Chem Lett, 2012).

How the values were obtained:
[1] = Half life in human liver microsomes at 2 uM; assay type: ADME, Microsome
[2] = molecular target: Phosphatidylinositol 4,5-bisphosphate 3-kinase catalytic subunit alpha isoform (Homo sapiens, UniProt P42336); assay: Inhibition of human recombinant His6-tagged PI3K p110alpha expressed in baculovirus infected cells using DiC8-PI(4,5)P2 as substrate after 20 mins by AlphaScreen assay
Phosphatidylinositol 4,5-bisphosphate 3-kinase catalytic subunit alpha isoform, sequence (P42336 whole entry, canonical isoform): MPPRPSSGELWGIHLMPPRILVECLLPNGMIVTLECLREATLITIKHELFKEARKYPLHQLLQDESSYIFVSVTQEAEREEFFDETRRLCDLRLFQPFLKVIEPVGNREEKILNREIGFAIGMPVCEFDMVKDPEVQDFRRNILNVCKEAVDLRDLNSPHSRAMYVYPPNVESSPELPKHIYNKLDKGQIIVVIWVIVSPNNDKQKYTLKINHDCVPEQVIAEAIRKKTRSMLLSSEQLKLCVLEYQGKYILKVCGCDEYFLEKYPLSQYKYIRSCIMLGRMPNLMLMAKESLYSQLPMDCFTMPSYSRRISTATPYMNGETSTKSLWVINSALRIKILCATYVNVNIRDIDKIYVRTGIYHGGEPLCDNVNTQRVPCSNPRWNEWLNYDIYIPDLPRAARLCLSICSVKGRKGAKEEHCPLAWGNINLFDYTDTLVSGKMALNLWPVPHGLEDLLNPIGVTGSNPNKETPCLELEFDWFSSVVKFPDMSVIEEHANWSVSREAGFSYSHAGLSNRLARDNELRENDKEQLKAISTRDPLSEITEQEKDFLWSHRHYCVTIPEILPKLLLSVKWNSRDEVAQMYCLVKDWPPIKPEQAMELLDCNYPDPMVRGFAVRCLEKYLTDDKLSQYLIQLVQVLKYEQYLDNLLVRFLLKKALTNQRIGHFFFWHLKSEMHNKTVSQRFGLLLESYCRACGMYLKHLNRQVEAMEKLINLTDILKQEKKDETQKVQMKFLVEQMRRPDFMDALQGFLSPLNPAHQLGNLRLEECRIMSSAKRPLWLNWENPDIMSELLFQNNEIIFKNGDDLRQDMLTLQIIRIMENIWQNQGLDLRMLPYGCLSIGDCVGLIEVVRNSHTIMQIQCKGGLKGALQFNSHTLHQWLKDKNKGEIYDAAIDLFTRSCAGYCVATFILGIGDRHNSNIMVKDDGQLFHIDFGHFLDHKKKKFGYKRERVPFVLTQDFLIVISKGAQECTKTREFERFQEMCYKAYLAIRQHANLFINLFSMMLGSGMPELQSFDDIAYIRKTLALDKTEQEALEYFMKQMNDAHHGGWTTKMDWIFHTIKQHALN

[3] = molecular target: Phosphatidylinositol 4,5-bisphosphate 3-kinase catalytic subunit beta isoform (Homo sapiens, UniProt P42338); assay: Inhibition of human PI3K p110beta-mediated AKT phosphorylation at Ser473 in MDA-MB-468 cells after 2 hrs by fluorescence microplate cytometric analysis; assay type: cell-based
Phosphatidylinositol 4,5-bisphosphate 3-kinase catalytic subunit beta isoform, sequence (P42338 whole entry, canonical isoform): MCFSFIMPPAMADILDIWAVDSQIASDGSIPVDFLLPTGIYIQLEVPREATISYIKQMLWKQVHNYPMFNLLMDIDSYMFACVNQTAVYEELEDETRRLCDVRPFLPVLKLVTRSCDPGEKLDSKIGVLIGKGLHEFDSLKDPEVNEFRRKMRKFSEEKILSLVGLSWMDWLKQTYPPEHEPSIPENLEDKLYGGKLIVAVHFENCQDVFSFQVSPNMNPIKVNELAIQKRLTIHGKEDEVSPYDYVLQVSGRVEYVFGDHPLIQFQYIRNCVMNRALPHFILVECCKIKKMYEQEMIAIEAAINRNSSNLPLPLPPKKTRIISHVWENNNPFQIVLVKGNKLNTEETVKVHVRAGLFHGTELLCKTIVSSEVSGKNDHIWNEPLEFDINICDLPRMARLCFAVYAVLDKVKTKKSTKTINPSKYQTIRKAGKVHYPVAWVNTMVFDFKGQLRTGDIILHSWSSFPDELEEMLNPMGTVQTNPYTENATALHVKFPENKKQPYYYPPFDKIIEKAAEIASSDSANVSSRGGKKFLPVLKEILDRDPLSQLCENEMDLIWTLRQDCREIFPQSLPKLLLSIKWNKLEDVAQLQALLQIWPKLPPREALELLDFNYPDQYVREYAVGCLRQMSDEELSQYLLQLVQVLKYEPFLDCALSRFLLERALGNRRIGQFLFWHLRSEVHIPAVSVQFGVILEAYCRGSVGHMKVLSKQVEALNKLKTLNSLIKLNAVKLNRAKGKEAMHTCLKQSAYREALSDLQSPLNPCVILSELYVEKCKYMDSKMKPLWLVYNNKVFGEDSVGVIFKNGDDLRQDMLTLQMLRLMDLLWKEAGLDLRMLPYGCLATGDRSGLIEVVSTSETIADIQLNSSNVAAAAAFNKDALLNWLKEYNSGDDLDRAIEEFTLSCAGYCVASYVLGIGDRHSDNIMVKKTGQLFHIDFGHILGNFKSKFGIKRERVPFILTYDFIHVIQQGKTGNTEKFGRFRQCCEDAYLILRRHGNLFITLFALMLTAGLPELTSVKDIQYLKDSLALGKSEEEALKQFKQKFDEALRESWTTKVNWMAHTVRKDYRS
Method in brief: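 MDA-MB-468 cells kept in DMEM with 10% heat-inactivated FCS and L-glutamine. Seeded at 1500 cells/well, incubated overnight at 37 °C, 5% CO2. Exposed to compound for 2 h. Ser473 phospho-Akt detected with a specific antibody by laser scanning fluorescence microplate cytometry.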

[4] = molecular target: Sodium channel protein type 5 subunit alpha (Homo sapiens, UniProt Q14524); assay: Inhibition of human NaV1.5 expressed in CHO cells at 31.6 uM by patch clamp assay; assay type: cell-based
Sodium channel protein type 5 subunit alpha, sequence (Q14524 whole entry): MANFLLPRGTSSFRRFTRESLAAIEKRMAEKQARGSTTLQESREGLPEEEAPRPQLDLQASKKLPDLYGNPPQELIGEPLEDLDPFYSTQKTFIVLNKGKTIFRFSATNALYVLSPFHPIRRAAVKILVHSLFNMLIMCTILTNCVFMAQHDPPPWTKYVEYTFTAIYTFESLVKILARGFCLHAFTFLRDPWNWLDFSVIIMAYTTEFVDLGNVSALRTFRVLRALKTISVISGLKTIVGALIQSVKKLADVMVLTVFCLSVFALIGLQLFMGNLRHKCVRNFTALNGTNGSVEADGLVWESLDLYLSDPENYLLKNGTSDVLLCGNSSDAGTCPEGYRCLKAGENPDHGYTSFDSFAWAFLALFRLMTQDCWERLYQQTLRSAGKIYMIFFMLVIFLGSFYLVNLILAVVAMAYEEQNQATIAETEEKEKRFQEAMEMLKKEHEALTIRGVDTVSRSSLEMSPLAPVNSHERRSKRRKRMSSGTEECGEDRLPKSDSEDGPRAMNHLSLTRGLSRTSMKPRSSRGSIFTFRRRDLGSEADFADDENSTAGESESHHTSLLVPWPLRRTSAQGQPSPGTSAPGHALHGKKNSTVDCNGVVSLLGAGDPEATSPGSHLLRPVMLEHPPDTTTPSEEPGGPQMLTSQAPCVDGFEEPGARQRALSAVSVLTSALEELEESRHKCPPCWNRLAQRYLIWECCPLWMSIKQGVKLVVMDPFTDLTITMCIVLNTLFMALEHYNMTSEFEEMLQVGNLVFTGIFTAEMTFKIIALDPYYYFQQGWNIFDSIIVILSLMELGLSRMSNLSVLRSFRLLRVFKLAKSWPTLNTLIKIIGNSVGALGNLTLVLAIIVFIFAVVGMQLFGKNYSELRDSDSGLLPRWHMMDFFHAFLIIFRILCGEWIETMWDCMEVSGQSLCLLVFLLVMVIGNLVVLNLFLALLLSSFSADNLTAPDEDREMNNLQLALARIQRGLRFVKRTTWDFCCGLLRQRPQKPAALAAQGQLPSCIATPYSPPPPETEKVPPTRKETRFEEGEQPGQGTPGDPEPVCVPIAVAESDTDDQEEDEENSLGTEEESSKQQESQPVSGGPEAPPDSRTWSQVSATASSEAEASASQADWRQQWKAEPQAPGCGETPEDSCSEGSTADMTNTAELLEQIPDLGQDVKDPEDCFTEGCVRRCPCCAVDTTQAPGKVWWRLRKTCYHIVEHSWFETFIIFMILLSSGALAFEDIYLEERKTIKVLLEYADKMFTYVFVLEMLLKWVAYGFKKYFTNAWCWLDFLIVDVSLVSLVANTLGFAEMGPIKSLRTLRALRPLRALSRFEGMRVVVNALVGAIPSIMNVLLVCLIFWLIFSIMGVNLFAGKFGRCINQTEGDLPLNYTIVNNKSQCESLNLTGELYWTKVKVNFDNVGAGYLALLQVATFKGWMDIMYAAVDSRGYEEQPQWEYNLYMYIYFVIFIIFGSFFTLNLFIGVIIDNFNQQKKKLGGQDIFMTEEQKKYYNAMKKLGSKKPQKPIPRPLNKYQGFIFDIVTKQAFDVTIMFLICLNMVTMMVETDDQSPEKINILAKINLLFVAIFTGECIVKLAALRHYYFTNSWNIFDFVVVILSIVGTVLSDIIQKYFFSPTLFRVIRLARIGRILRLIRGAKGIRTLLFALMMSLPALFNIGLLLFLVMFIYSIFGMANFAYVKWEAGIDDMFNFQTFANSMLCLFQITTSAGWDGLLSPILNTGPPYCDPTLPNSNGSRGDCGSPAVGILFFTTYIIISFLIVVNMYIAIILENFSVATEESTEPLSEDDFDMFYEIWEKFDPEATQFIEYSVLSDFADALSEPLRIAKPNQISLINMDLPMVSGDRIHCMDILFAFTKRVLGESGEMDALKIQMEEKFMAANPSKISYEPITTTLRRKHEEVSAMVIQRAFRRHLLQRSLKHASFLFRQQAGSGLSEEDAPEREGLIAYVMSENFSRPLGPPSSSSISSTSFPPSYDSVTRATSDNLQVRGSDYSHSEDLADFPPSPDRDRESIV

[5] = Lipophilicity, log D of the compound at pH 7.4 by HPLC analysis; assay type: physicochemical; details: buffer
Method in brief: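 LogD measured at pH 7.4 by HPLC.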

Homo sapiens = species on record: Homo sapiens; assay: Selectivity ratio of IC50 for human PI3K p110alpha to IC50 for human PI3K p110beta
[6] = Antiplatelet activity in human whole blood assessed as inhibition of ADP-induced platelet aggregation by impedance aggregometry; assay type: functional, tissue-based
Method in brief: (§1)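 Citrated whole blood drawn by venipuncture from healthy human donors or beagle dogs, sodium citrate at 11 mM final in blood. ADP-induced aggregation read by Multiplate impedance aggregometry. N > 3.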

[7] = molecular target: T1, Phosphatidylinositol 4,5-bisphosphate 3-kinase catalytic subunit delta isoform (Homo sapiens, UniProt O00329); assay: Inhibition of human recombinant His6-tagged PI3K p110delta expressed in baculovirus infected cells using DiC8-PI(4,5)P2 as substrate after 20 mins by AlphaScreen assay
T1 sequence (O00329 whole entry): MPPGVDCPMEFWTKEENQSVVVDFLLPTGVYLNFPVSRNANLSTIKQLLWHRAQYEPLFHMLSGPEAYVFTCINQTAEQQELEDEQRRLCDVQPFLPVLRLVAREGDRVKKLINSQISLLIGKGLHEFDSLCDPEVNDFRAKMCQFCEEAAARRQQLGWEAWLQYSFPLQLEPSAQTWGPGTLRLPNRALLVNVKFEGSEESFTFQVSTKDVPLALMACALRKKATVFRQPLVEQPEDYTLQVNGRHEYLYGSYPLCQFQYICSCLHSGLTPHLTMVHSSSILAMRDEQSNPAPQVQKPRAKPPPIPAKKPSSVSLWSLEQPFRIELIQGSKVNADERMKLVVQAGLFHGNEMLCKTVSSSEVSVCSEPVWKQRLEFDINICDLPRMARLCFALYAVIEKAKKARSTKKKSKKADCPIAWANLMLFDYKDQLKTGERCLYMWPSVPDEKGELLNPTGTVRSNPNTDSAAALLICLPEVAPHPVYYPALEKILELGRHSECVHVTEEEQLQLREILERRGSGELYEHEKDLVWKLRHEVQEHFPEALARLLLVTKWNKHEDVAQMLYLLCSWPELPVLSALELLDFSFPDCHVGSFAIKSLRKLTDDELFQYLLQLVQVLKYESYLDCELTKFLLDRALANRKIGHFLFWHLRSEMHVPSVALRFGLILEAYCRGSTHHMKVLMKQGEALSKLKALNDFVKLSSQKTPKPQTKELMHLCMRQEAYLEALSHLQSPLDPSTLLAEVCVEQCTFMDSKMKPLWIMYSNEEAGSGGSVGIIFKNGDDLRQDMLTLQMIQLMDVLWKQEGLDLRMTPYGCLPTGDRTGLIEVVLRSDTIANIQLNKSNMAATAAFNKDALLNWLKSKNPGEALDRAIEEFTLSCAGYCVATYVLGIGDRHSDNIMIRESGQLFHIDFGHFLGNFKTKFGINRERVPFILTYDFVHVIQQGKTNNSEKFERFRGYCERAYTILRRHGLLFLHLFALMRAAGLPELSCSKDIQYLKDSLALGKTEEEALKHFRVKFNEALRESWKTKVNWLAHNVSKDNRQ

[8] = Oral bioavailability in fasted Beagle dog at 2 umol/kg; assay type: ADME, organism-based, Canis lupus familiaris; details: in vivo
Method in brief: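 Fasted male Beagle dogs, iv and po (N = 2 per route). Parameters derived by noncompartmental analysis of plasma concentrations.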

[9] = Antiplatelet activity in Beagle dog whole blood assessed as inhibition of ADP-induced platelet aggregation by impedance aggregometry; assay type: functional, tissue-based; details: Canis lupus familiaris; method in brief: as §1
Canis familiaris = assay: Ex-vivo antiplatelet activity in iv dosed Beagle dog whole blood assessed as inhibition of ADP-induced platelet aggregation administered as bolus infusion for 1 min followed by continuous infusion for 29 mins; assay type: functional, organism-based; details: Canis lupus familiaris
Method in brief: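 Anaesthetized, intubated, ventilated beagles (N = 2). Femoral artery intima damaged and flow reduced to give cyclic flow reductions. Control period vehicle iv (30% cyclodextrin). Then 5 ascending 30-min periods, each a bolus over 1 min plus continuous infusion for 29 min. Tongue incision bleeding time from 15 min, capped at 15 min. Blood at 20 min for ex vivo aggregation and plasma level. EC50 fitted sigmoidally; EC_BT:2 from an exponential fit.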

Liver microsomes = assay: Drug metabolism in human liver microsomes assessed as reactive metabolite formation after 30 mins in presence of glutathione relative to clozapine; assay type: ADME, Microsome; details: 0.5 h
Method in brief: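 Incubation with human liver microsomes (1 mg/mL) plus glutathione for 30 min. Summed glutathione-adduct peak areas divided by the major adduct peak area of clozapine control (average, N = 3). Ratio >1 ranked high, 0.25–1 medium, <0.25 low.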

[10] = Antiplatelet activity in human platelet rich plasma assessed as inhibition of collagen-induced platelet aggregation by light transmission aggregometry; assay type: functional
Method in brief: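 Healthy-donor blood drawn by venipuncture into sodium citrate (11 mM final in blood), then platelet rich plasma prepared. Collagen-induced aggregation measured by light transmission aggregometry, either in an aggregometer or in an in-house 96-well plate format.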

Which results are given for C[C@H]1CN(c2cc(N(CCO)Cc3cccc4ccccc34)[nH]c(=O)n2)CCO1?
half-life at 2 µM [1]: > 2.88 h; IC50 [2]: 27200 nM; IC50 [3]: 195 nM; inhibition (INH) [4]: Not Active; logD [5]: 1.9; Ratio IC50 (Homo sapiens): > 700; IC50 [6]: 2100 nM; IC50 [7]: 168 nM; bioavailability [8]: 25%; IC50 [9]: 3800 nM; EC50 (Canis familiaris): 1100 nM; inhibition (Canis familiaris): Dose-dependent effect; Drug metabolism (Liver microsomes): Not Active; IC50 [10]: 400 nM
